Activity calls are given as the source filed them. The calls are words filed in the database; no cut-off is given here.
Assays:
[1] = target: T1, DNA topoisomerase 2-alpha (Homo sapiens, UniProt P11388); assay: Inhibition of DNA topoisomerase 2alpha-mediated pBR322 DNA cleavage at 50 uM by SDS-PAGE
How it was run: (§1)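 Topoisomerase IIα (150 ng) with 80 ng pBR322 and 0.5 mM ATP in pH 8.0 Tris/KCl/NaCl/MgCl2/glycerol buffer. Drug added last from DMSO. Incubated 10 min at 37°C, quenched with SDS/EDTA, then proteinase K 30 min at 55°C. Linear DNA resolved on a 1.2% agarose ethidium bromide gel against a HindIII-linearised pBR322 marker.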

[2] = target: T1, DNA topoisomerase 2-alpha; assay: Inhibition of DNA topoisomerase 2alpha-mediated pBR322 DNA cleavage at 100 uM by SDS-PAGE; how it was run: as §1
[3] = target: T1, DNA topoisomerase 2-alpha; assay: Inhibition of DNA topoisomerase 2alpha in human K562 cells assessed as protein-DNA covalent complex formation under UV irradiation by scintillation counting; type: cell-based
How it was run: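 Radiolabelled K562 cells (1.5×10^6/ml, pH 7.4 buffer) given compound (2.5–20 μM), then irradiated or not at 365 nm for 5 min from 16 mm. Incubated 60 min at 37°C in the dark. SDS/KCl-precipitated protein-DNA complexes measured by scintillation, with 3H normalised to 14C. Nine experiments on different days. Paired t-tests of UV versus no UV at each concentration.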

[4] = target: T1, DNA topoisomerase 2-alpha; assay: Inhibition of DNA topoisomerase 2alpha in human K562 cells assessed as protein-DNA covalent complex formation at 80 uM by scintillation counting; type: cell-based
How it was run: (§2)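 K562 or K/VP.5 cells prelabelled 24 h with [3H]thymidine and [14C]leucine. Cells held at 1.5×10^6/ml in HEPES-buffered saline-glucose pH 7.4 and exposed to compound for 60 min at 37°C in the dark. Protein-DNA complexes precipitated with SDS/KCl after lysis and DNA shearing, and counted by scintillation. 3H normalised to 14C protein.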

[5] = target: T1, DNA topoisomerase 2-alpha; assay: Inhibition of DNA topoisomerase 2alpha in human K-VP.5 cells assessed as decrease in protein-DNA covalent complex formation at 80 uM by scintillation counting; type: cell-based; how it was run: as §2
[6] = target: T1, DNA topoisomerase 2-alpha; assay: Inhibition of DNA topoisomerase 2alpha-mediated pBR322 DNA cleavage at 20 uM by SDS-PAGE
[7] = target: T1, DNA topoisomerase 2-alpha; assay: Ratio of etoposide IC50 to IC50 for drug against human DNA topoisomerase 2alpha-mediated decatenation of kinetoplast plasmid DNA by fluorescent plate reader
K562 = assay: Cytotoxicity against human K562 cells after 72 hrs by MTS assay; type: functional, cell-based; conditions: K562, 72 h
How it was run: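 K562 cells in αMEM with 10% fetal calf serum, 37°C, 5% CO2. Exponentially growing cells seeded at 6000/well. Compound added from DMSO stock (final DMSO 0.5% v/v), continuous exposure for 72 h. MTS added for a further 3 h and absorbance read. Three replicates per concentration. IC50 from a four-parameter logistic fit.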

[8] = target: T1, DNA topoisomerase 2-alpha; conditions: 50 uM
[9] = target: T1, DNA topoisomerase 2-alpha; conditions: K562, 25 uM
[10] = target: T1, DNA topoisomerase 2-alpha; conditions: K562, 50 uM

T1 sequence (P11388 whole entry): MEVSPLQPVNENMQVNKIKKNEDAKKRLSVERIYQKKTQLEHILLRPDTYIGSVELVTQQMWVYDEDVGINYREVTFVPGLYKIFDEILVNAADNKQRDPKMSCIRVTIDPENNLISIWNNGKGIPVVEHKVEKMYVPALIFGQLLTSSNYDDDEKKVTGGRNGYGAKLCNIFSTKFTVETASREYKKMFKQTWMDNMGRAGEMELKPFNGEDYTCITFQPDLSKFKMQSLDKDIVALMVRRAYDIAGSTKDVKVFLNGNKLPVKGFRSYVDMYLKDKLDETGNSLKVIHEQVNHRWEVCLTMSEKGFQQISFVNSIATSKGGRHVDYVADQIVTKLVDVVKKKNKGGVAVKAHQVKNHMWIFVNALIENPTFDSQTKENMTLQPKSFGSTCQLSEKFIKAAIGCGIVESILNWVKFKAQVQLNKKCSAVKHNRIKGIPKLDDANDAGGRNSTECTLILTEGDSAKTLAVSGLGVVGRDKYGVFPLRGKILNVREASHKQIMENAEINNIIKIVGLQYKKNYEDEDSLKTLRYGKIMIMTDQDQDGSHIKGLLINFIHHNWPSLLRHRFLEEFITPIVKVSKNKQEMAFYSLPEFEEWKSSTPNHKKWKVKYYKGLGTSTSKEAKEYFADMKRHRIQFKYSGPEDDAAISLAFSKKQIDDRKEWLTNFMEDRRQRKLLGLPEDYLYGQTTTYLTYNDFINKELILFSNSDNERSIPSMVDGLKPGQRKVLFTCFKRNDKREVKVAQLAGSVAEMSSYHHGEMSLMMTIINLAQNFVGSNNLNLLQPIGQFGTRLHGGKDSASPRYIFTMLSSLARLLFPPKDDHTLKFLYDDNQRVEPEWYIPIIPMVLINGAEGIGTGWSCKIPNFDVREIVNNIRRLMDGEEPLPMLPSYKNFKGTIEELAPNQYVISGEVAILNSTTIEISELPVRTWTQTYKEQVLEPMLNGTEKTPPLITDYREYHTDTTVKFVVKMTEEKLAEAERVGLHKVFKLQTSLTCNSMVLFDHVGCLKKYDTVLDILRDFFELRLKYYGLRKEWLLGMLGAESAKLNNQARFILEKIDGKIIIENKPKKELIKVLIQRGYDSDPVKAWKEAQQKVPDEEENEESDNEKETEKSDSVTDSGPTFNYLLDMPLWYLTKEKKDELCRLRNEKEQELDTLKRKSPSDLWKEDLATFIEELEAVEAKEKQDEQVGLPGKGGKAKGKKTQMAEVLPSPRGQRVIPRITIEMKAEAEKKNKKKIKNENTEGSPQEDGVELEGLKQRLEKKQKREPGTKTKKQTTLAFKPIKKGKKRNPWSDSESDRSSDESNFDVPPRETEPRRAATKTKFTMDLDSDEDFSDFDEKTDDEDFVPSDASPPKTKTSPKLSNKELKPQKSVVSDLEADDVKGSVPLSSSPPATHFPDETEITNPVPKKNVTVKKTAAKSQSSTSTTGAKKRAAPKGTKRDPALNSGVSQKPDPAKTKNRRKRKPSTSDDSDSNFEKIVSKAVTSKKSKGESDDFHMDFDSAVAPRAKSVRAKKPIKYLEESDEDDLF

Row | Compound | inhibition [1] | inhibition [2] | inhibition [3] | inhibition [4] | inhibition [5] | inhibition [6] | Ratio IC50 [7] | IC50 (K562) | inhibition [8] | inhibition [9] | inhibition [10]
1 | CC[C@@]1(O)C(=O)OCc2c1cc1n(c2=O)Cc2cc3ccccc3nc2-1 | 40% | – | – | – | – | – | – | – | – | – | –
2 | COc1cc([C@@H]2c3cc4c(cc3[C@@H](NC(=O)c3ccc(C5(C(F)(F)F)N=N5)cc3)[C@H]3COC(=O)[C@H]23)OCO4)cc(OC)c1O [DIAZIRINE] | Active | Active | Dose-dependent effect | Active | Active | inactive | 2 | – | – | – | –
3 | COc1cc([C@@H]2c3cc4c(cc3[C@@H](O[C@@H]3O[C@@H]5CO[C@@H](C)O[C@H]5[C@H](O)[C@H]3O)[C@H]3COC(=O)[C@H]23)OCO4)cc(OC)c1O [ETOPOSIDE] | – | Active | – | – | – | inactive | – | 420 nM | Active | inactive | Active

Reference: ChEMBL document CHEMBL1157724 (Bioorg Med Chem, 2010)
